Test results from ChEMBL document CHEMBL1128718, “2-Substituted penems with amino acid-related side chains: synthesis and antibacterial activity of a new series of beta-lactam antibiotics” (1995).
Values after ≈ are worked out from the molar mass of the structure shown.

Experiments:
Assay type in all cases: functional
Enterococcus faecalis = test: In Vitro antibacterial activity against (Ef) Enterococcus faecalis ATCC 29212
Method in brief: (§1)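 Panel of standard ATCC strains plus modified strains: methicillin-resistant, hyperpermeable, β-lactamase-producing (TEM1, TEM2, SHV) and β-lactamase-lacking. MIC determined in Mueller Hinton 2 medium, inoculum 10⁴ cells/mL, incubated 24 h at 37 °C.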

Escherichia coli [1] = test: In Vitro antibacterial activity against (Ec L) Escherichia coli […] strain; method in brief: as §1
Escherichia coli [2] = test: In Vitro antibacterial activity against (Ec SHV) Escherichia coli […] strain; method in brief: as §1
Escherichia coli [3] = test: In Vitro antibacterial activity against (Ec TEM1) Escherichia coli […] strain; method in brief: as §1
Escherichia coli [4] = test: In Vitro antibacterial activity against (Ec TEM2) Escherichia coli […] strain; method in brief: as §1
Escherichia coli [5] = test: In Vitro antibacterial activity against (Ec) Escherichia coli ATCC 25922; method in brief: as §1
Pseudomonas aeruginosa [6] = test: In Vitro antibacterial activity against (Pa G242) hyperpermeable Pseudomonas aeruginosa strain; method in brief: as §1
Pseudomonas aeruginosa [7] = test: In Vitro antibacterial activity against (Pa) Pseudomonas aeruginosa ATCC 27853; method in brief: as §1
Pseudomonas aeruginosa [8] = test: In Vitro antibacterial activity against (Pa) hyperpermeable Pseudomonas aeruginosa […] strain; method in brief: as §1
Staphylococcus aureus [9] = test: In vitro antibacterial activity against Sa MR(I) heterogeneous methicillin resistant Staphylococcus aureus
Method in brief: (§2)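 MIC was determined in Mueller Hinton 2 medium with an inoculum of 10⁴ cells/mL and incubation for 24 h at 37 °C. Strains: Sa(I) is S. aureus ATCC 29213; Sa MR(I) is a heterogeneous methicillin-resistant S. aureus; Sa MR(II) is a homogeneous methicillin-resistant S. aureus.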

Staphylococcus aureus [10] = test: In vitro antibacterial activity against Sa MR(II) homogeneous methicillin resistant Staphylococcus aureus; method in brief: as §2
Staphylococcus aureus [11] = test: In vitro antibacterial activity against Sa(I) Staphylococcus aureus ATCC 29213; method in brief: as §2
Staphylococcus aureus [12] = test: In vitro antibacterial activity against Sa(II) Staphylococcus aureus ATCC 25923; method in brief: as §1
Escherichia coli [13] = test: In Vitro antibacterial activity against (Ec DC2) hyperpermeable Escherichia coli strain; method in brief: as §1

| SMILES | MIC (Enterococcus faecalis) [µg/mL] | MIC (Escherichia coli [1]) [µg/mL] | MIC (Escherichia coli [2]) [µg/mL] | MIC (Escherichia coli [3]) [µg/mL] | MIC (Escherichia coli [4]) [µg/mL] | MIC (Escherichia coli [5]) [µg/mL] | MIC (Pseudomonas aeruginosa [6]) [µg/mL] | MIC (Pseudomonas aeruginosa [7]) [µg/mL] | MIC (Pseudomonas aeruginosa [8]) [µg/mL] | MIC (Staphylococcus aureus [9]) [µg/mL] | MIC (Staphylococcus aureus [10]) [µg/mL] | MIC (Staphylococcus aureus [11]) [µg/mL] | MIC (Staphylococcus aureus [12]) [µg/mL] | MIC (Escherichia coli [13]) [µg/mL] |
| --- | --- | --- | --- | --- | --- | --- | --- | --- | --- | --- | --- | --- | --- | --- |
| C[C@@H](O)[C@H]1C(=O)N2C(C(=O)O)=C(CN3C[C@@H](O)C[C@@H]3C(N)=O)S[C@H]12 | 32 (≈ 89.5 µM) | 1 (≈ 2.8 µM) | 1 (≈ 2.8 µM) | 1 (≈ 2.8 µM) | 1 (≈ 2.8 µM) | 1 (≈ 2.8 µM) | 1 (≈ 2.8 µM) | > 64 | 0.5 (≈ 1.4 µM) | 0.25 (≈ 0.7 µM) | 16 (≈ 44.8 µM) | 0.12 (≈ 0.336 µM) | 0.06 (≈ 0.168 µM) | 1 (≈ 2.8 µM) |
| C[C@@H](O)[C@H]1C(=O)N2C(C(=O)O)=C(CN3C[C@@H](O)C[C@H]3C(N)=O)S[C@H]12 | 16 (≈ 44.8 µM) | 2 (≈ 5.6 µM) | 2 (≈ 5.6 µM) | 1 (≈ 2.8 µM) | 2 (≈ 5.6 µM) | 0.5 (≈ 1.4 µM) | 2 (≈ 5.6 µM) | > 64 | 0.5 (≈ 1.4 µM) | 0.25 (≈ 0.7 µM) | 8 (≈ 22.4 µM) | 0.25 (≈ 0.7 µM) | 0.12 (≈ 0.336 µM) | 2 (≈ 5.6 µM) |
| C[C@@H](O)[C@H]1C(=O)N2C(C(=O)O)=C(CN(C)CCC(N)=O)S[C@H]12 | 16 (≈ 48.6 µM) | 1 (≈ 3.04 µM) | 1 (≈ 3.04 µM) | 1 (≈ 3.04 µM) | 1 (≈ 3.04 µM) | 0.5 (≈ 1.52 µM) | 1 (≈ 3.04 µM) | > 64 | 2 (≈ 6.07 µM) | 0.12 (≈ 0.364 µM) | 2 (≈ 6.07 µM) | 0.12 (≈ 0.364 µM) | 0.06 (≈ 0.182 µM) | 2 (≈ 6.07 µM) |
| C[C@@H](O)[C@H]1C(=O)N2C(C(=O)O)=C(COC(N)=O)S[C@H]12 [RITIPENEM] | 2 (≈ 6.94 µM) | 1 (≈ 3.47 µM) | 1 (≈ 3.47 µM) | 1 (≈ 3.47 µM) | 1 (≈ 3.47 µM) | 0.5 (≈ 1.73 µM) | 1 (≈ 3.47 µM) | > 64 | 0.5 (≈ 1.73 µM) | 0.12 (≈ 0.416 µM) | 2 (≈ 6.94 µM) | 0.12 (≈ 0.416 µM) | 0.06 (≈ 0.208 µM) | 1 (≈ 3.47 µM) |
| C[C@@H](O)[C@H]1C(=O)N2C(C(=O)O)=C(CN(CC(N)=O)CC(N)=O)S[C@H]12 | > 64 | 0.25 (≈ 0.698 µM) | 0.5 (≈ 1.4 µM) | 0.25 (≈ 0.698 µM) | 0.25 (≈ 0.698 µM) | 0.12 (≈ 0.335 µM) | 0.25 (≈ 0.698 µM) | > 64 | 0.5 (≈ 1.4 µM) | 0.25 (≈ 0.698 µM) | 1 (≈ 2.79 µM) | 0.12 (≈ 0.335 µM) | 0.06 (≈ 0.167 µM) | 0.25 (≈ 0.698 µM) |
| C[C@@H](O)[C@H]1C(=O)N2C(C(=O)O)=C(SCCNC=N)C[C@H]12 [IMIPENEM ANHYDROUS] | 0.5 (≈ 1.67 µM) | 0.12 (≈ 0.401 µM) | 0.25 (≈ 0.835 µM) | 0.25 (≈ 0.835 µM) | 0.25 (≈ 0.835 µM) | 0.12 (≈ 0.401 µM) | 0.25 (≈ 0.835 µM) | 1 (≈ 3.34 µM) | 0.25 (≈ 0.835 µM) | 0.12 (≈ 0.401 µM) | 0.25 (≈ 0.835 µM) | 0.015 (≈ 0.0501 µM) | 0.015 (≈ 0.0501 µM) | 0.5 (≈ 1.67 µM) |
| C[C@@H](O)[C@H]1C(=O)N2C(C(=O)O)=C(CN3CCCCC3C(N)=O)S[C@H]12 (stereo partly drawn) | 16 (≈ 45 µM) | 1 (≈ 2.81 µM) | 2 (≈ 5.63 µM) | 1 (≈ 2.81 µM) | 2 (≈ 5.63 µM) | 1 (≈ 2.81 µM) | 1 (≈ 2.81 µM) | > 64 | 4 (≈ 11.3 µM) | 0.12 (≈ 0.338 µM) | 2 (≈ 5.63 µM) | 0.12 (≈ 0.338 µM) | 0.06 (≈ 0.169 µM) | 1 (≈ 2.81 µM) |
| C[C@@H](O)[C@H]1C(=O)N2C(C(=O)O)=C(CN(C)CC(=O)N(C)C)S[C@H]12 | – | 0.5 (≈ 1.46 µM) | 1 (≈ 2.91 µM) | 1 (≈ 2.91 µM) | 1 (≈ 2.91 µM) | 0.5 (≈ 1.46 µM) | 0.5 (≈ 1.46 µM) | > 64 | 4 (≈ 11.6 µM) | – | 4 (≈ 11.6 µM) | 0.25 (≈ 0.728 µM) | 0.12 (≈ 0.349 µM) | 1 (≈ 2.91 µM) |
| C[C@@H](O)[C@H]1C(=O)N2C(C(=O)O)=C(CN3CCCC(C(N)=O)C3)S[C@H]12 (stereo partly drawn) | 32 (≈ 90 µM) | 8 (≈ 22.5 µM) | 4 (≈ 11.3 µM) | 4 (≈ 11.3 µM) | 4 (≈ 11.3 µM) | 4 (≈ 11.3 µM) | 4 (≈ 11.3 µM) | > 64 | 1 (≈ 2.81 µM) | 0.12 (≈ 0.338 µM) | 2 (≈ 5.63 µM) | 0.06 (≈ 0.169 µM) | 0.06 (≈ 0.169 µM) | 4 (≈ 11.3 µM) |
| COC(=O)[C@@H]1CCCN1CC1=C(C(=O)O)N2C(=O)[C@H]([C@@H](C)O)[C@H]2S1 | 8 (≈ 22.4 µM) | 4 (≈ 11.2 µM) | 8 (≈ 22.4 µM) | 8 (≈ 22.4 µM) | 8 (≈ 22.4 µM) | 4 (≈ 11.2 µM) | 8 (≈ 22.4 µM) | > 64 | 4 (≈ 11.2 µM) | 0.25 (≈ 0.701 µM) | 4 (≈ 11.2 µM) | 0.25 (≈ 0.701 µM) | 0.12 (≈ 0.337 µM) | 2 (≈ 5.61 µM) |
